Shown are actives, neighbours in structure and some others; about 3% of the full set was active somewhere.
M4 antag: human M4 muscarinic receptor antagonists, primary screen, CHO cells, Fluo-8 calcium fluorescence. AID 624125, 2012. inhibition, % at 3 µM. 360,000 compounds, 0.73% hits. Muscarinic acetylcholine receptor M4 (Homo sapiens), P08173. CHO-hM4 cells, ACh EC80;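 active = inhibition above its plate's cutoff, the mean inhibition of sample wells plus 3 SD, cut at about 27% in these data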;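 note: 0% = acetylcholine EC80 with DMSO and 100% = DMSO without agonist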
M4 PAM: human M4 muscarinic receptor positive allosteric modulators, primary screen, CHO-K1 cells, Fluo-8 calcium fluorescence; Muscarinic acetylcholine receptor M4 (Homo sapiens), P08173; CHO-K1 hM4/Gqi5, ACh EC20; 0% = ACh EC20, 100% = maximal ACh; activation, % at 3 µM; 360,000 compounds, 0.4% hits; AID 624126, 2012;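 active = activation above its plate's cutoff, the mean activation of sample wells plus 3 SD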
TAAR1 antag: human TAAR1 antagonists, primary screen, Fluo-8 calcium fluorescence, CHO RD-HGA16 cells. Trace amine-associated receptor 1 (Homo sapiens), Q96RJ0. antagonist. inhibition, % at 3 µM. 360,000 compounds, 1.5% hits. AID 624466, 2012;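 active = inhibition above a per-plate cutoff, the mean inhibition of test compounds on that plate plus 3 SD, cut at about 49% in these data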;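 note: 0% = DMSO plus EC80 beta-PEA response and 100% = DMSO alone without agonist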
Target sequence (Q96RJ0 whole entry, looked up): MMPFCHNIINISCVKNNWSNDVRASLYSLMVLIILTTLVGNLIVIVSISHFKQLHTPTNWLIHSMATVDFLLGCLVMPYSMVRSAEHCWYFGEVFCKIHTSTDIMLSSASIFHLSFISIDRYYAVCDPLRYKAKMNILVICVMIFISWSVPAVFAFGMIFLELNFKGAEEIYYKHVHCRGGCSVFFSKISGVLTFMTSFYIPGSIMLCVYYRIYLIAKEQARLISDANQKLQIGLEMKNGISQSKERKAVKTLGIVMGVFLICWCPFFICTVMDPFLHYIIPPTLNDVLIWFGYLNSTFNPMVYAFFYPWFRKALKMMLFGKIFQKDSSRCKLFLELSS
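Test system: CHO RD-HGA16 cells bearing hTAAR1 | Reagent: β-PEA, EC80 | Compound dosing: 3 µM, single point | Schedule: Dye loading 75 min at 37 °C, then 30 min room temperature | Signal: Calcium fluorescence with Fluo-8 | Evaluation: Percent inhibition of PEA-evoked calcium signal, max/basal emission ratio | Control set: DMSO-only wells and EC80 β-PEA-stimulated wells | Repeats: Singlicate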
TAAR1 agonist: human TAAR1 agonists, primary screen, Fluo-8 calcium fluorescence, CHO RD-HGA16 cells; Trace amine-associated receptor 1 (Homo sapiens), Q96RJ0; vehicle wells 0%, saturating PEA agonist 100%; activation, % at 3 µM; 360,000 compounds, 0.99% hits;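 active = activation above the mean activation of all test compounds in the run plus 3 SD, cut at about 38% in these data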
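Repeats: no replicates (n 1) | Material: CHO-derived RD-HGA16 cells with stable Gα16 and human TAAR1 | Technique: Kinetic Fluo-8 calcium fluorescence | Schedule: 17-24 h seeding, 75 min 37 °C dye, 30 min RT | Evaluation: % activation from peak over basal fluorescence ratio, DMSO-to-PEA scaled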
M4 ag: human M4 muscarinic receptor agonists, primary screen, CHO-K1 cells, Fluo-8 calcium fluorescence. Muscarinic acetylcholine receptor M4 (Homo sapiens), P08173. CHO-K1 hM4/Gqi5; vehicle 0%, full acetylcholine response 100%. activation, % at 3 µM. 360,000 compounds, 0.14% hits. AID 624127, 2012;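 active = activation above the run mean over all test wells plus 3 SD, cut at about 32% in these data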;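 note: peak over basal fluorescence ratio per well then scaled between controls; 0% = DMSO wells and 100% = acetylcholine at EC100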
nonsel antag count: nonselective antagonists in TAAR1 counter-screen cells, counter-screen for hTAAR1 antagonist project, cell-based, fluorescence, calcium | shares compounds with TAAR1 antag | counterscreen cell line, antagonist mode | inhibition, % at 3 µM | 2,400 compounds, 77% hits | AID 651780, 2012; in the data active = inhibition above about 22%;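 note: CHO-Ga16 host cells stimulated with ATP at an EC80 level; 0% = agonist EC80 plus vehicle and 100% = vehicle without agonist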
TAAR1 ant conf: human TAAR1 antagonists, retest of hits, confirmation, cell-based, fluorescence; 2,400 compounds, 40% hits; TAAR1-expressing cells, fluorescence antagonist read-out; inhibition, % at 3 µM; shares compounds with TAAR1 antag; in the data active = inhibition above about 49%;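 note: CHO-Ga16 host cells challenged with agonist PEA near its EC80; 0% = agonist at EC80 plus vehicle and 100% = vehicle with no agonist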
Ga16 nonsel ag: calcium activation in Ga16-expressing cells, counter-screen for TAAR1 antagonist project, cell-based, fluorescence; shares compounds with TAAR1 antag; agonist counterscreen; activation, % at 3 µM; 2,400 compounds, 18% hits; in the data active = activation above about 12%;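 note: 0% = vehicle wells and 100% = saturating stimulus response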
TAAR1 ag counter: TAAR1 activation by candidate antagonists – cell-based, fluorescence, counter-screen for TAAR1 antagonist project; 2,400 compounds, 2% hits; AID 651955, 2012; activation, % at 3 µM; shares compounds with TAAR1 antag; hTAAR1 cell line, agonist mode; in the data active = activation above about 37%;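 note: CHO cells stably expressing TAAR1 with calcium dye readout; 0% = DMSO vehicle and 100% = full agonist response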
Active calls of the source: *; ! = not active in a repeat.

Results for O=C(NCCc1c[nH]c2ccccc12)/C(=C\c1cccnc1)NC(=O)c1ccccc1Br ?
M4 antag: 14; M4 PAM: -23; TAAR1 antag: 63*; TAAR1 agonist: 16; M4 ag: 13; nonsel antag count: 31*; TAAR1 ant conf: 53*; Ga16 nonsel ag: 8; TAAR1 ag counter: 7

Results for O=C(CC1C(=O)NCCN1CC1CCCCC1)NCc1ccc(F)cc1 (stereo unspecified) ?
M4 antag: 19; M4 PAM: -17; TAAR1 antag: 5; TAAR1 agonist: 0; M4 ag: 14

How did COC(=O)[C@]12C[C@H](CC(=O)NCCCN3CCCC3=O)C(=O)N(CCC3=CCCCC3)C1=C[C@H](COCc1ccccc1)O[C@@H]2C do in these assays?
TAAR1 antag: -31; TAAR1 agonist: -1

What do the screens show for `C[C@H](NC(=O)c1nc[nH]c1C(=O)NCCCCCNC(=O)OC(C)(C)C)C(=O)OC(C)(C)C`?
M4 antag: 3; M4 PAM: -6; TAAR1 antag: 61*; TAAR1 agonist: 18; M4 ag: 16; nonsel antag count: 31*; TAAR1 ant conf: 45; Ga16 nonsel ag: 9; TAAR1 ag counter: 5

What do the screens show for `COc1ccccc1OCCC(=O)NNC(=O)c1ccccc1F`?
M4 antag: -6; M4 PAM: 10; TAAR1 antag: 103*; TAAR1 agonist: 1; M4 ag: 1; nonsel antag count: -7; TAAR1 ant conf: -8; Ga16 nonsel ag: 11; TAAR1 ag counter: 8

What do the screens show for `CC(=O)Nc1ccc(C(=O)N/N=C/c2ccccc2OC(=O)c2ccc(Cl)cc2)cc1`?
M4 antag: 11; M4 PAM: -8; TAAR1 antag: 52*; TAAR1 agonist: 10; M4 ag: 8; nonsel antag count: 35*; TAAR1 ant conf: 42; Ga16 nonsel ag: 8; TAAR1 ag counter: 10

How did O=C1C=C(OCCCl)CC(c2cccc(Cl)c2)O1 (stereo unspecified) do in these assays?
M4 antag: -4; M4 PAM: 0; TAAR1 antag: 1; TAAR1 agonist: 2; M4 ag: 3

What do the screens show for `CCc1nc2ccc(C(=O)Nc3cccc(OCC(=O)N(C)C)c3)cn2c1N(C)C(=O)c1cccc(OC)c1`?
M4 antag: -12; M4 PAM: -1; TAAR1 antag: -6; TAAR1 agonist: 3; M4 ag: 1

Results for COc1ccc(NC(=O)COc2ccc(/C=N/O)cc2OC)cc1 ?
M4 antag: -12; M4 PAM: 8; TAAR1 antag: 17; TAAR1 agonist: 4; M4 ag: 9

Results for COc1ccc(C(=O)Nc2cccc(NC(=O)c3ccc(OC)c(OC)c3)n2)cc1OC ?
M4 antag: 13; M4 PAM: -12; TAAR1 antag: 62*; TAAR1 agonist: 25; M4 ag: 18; nonsel antag count: 35*; TAAR1 ant conf: 55*; Ga16 nonsel ag: 10; TAAR1 ag counter: 7

How did O=C(Nc1ccccc1)C1=C[C@@H](c2coc3ccccc3c2=O)C[C@@H](OCc2ccc(CO)cc2)O1 do in these assays?
M4 antag: 2; M4 PAM: -2; TAAR1 antag: 51*; TAAR1 agonist: 8; M4 ag: 10; nonsel antag count: 20; TAAR1 ant conf: 25; Ga16 nonsel ag: 2; TAAR1 ag counter: -1

Results for O=C(O)c1cccc(NC(=O)c2cn(-c3ccccc3)nc2-c2cc3ccccc3o2)c1 ?
M4 antag: -13; M4 PAM: 8; TAAR1 antag: 64*; TAAR1 agonist: 12; M4 ag: 1; nonsel antag count: 39*; TAAR1 ant conf: 42; Ga16 nonsel ag: 6; TAAR1 ag counter: 4

How did Cc1cccc(NS(=O)(=O)c2cccc3nsnc23)c1 do in these assays?
M4 antag: -1; M4 PAM: -7; TAAR1 antag: -13; TAAR1 agonist: 9; M4 ag: 1

How did COc1ccccc1S(=O)(=O)Cc1ccc(C(=O)N2CCN(c3ccc(C)cc3)C(C)C2)o1 (stereo unspecified) do in these assays?
M4 antag: -5; M4 PAM: -1; TAAR1 antag: 41; TAAR1 agonist: 12; M4 ag: 19

How did Cc1cc(C)c2c(N)c(C(=O)c3ccc(Cl)cc3Cl)sc2n1 do in these assays?
M4 antag: -9; M4 PAM: -5; TAAR1 antag: 76*; TAAR1 agonist: 2; M4 ag: 9; nonsel antag count: 37*; TAAR1 ant conf: 55*; Ga16 nonsel ag: 7; TAAR1 ag counter: 3

Results for COC(=O)C1=C(C)N(Cc2ccccc2C(F)(F)F)C(=NCc2cc(OC)c(OC)c(OC)c2)NC1c1ccccc1 (stereo unspecified) ?
TAAR1 antag: -7; TAAR1 agonist: 11

How did COc1cc2c(cc1OC)[C@@]1(c3ccccc3)CCCC[C@H]1[C@@H]2NC(=O)C(F)(F)F do in these assays?
TAAR1 antag: -18; TAAR1 agonist: 1

How did COc1ccc(-c2cc(C(=O)N/N=C/c3cc(OC)c(OC)cc3OC)c3ccccc3n2)cc1 do in these assays?
M4 antag: 3; M4 PAM: -5; TAAR1 antag: 68*; TAAR1 agonist: 9; M4 ag: 5; nonsel antag count: 28*; TAAR1 ant conf: 36; Ga16 nonsel ag: 6; TAAR1 ag counter: 3

Results for COc1cc(C(=O)NC2CCCCN(C)C2=O)cc(OC)c1OC (stereo unspecified) ?
TAAR1 antag: -1; TAAR1 agonist: 1

How did COC(=O)C1=C(C)N(Cc2ccccc2C(F)(F)F)C(=NCc2ccc3c(c2)OCO3)NC1c1ccc(Cl)cc1 (stereo unspecified) do in these assays?
TAAR1 antag: 10; TAAR1 agonist: 17

What do the screens show for `Nc1nonc1-n1nnc(C(=O)N/N=C/c2ccccc2Cl)c1-c1ccccc1`?
M4 antag: -10; M4 PAM: 0; TAAR1 antag: 3; TAAR1 agonist: 8; M4 ag: 3
